Reference: ChEMBL document CHEMBL4184291, “Discovery of N-arylpyrroles as agonists of GPR120 for the treatment of type II diabetes” (Bioorg Med Chem Lett, 2018)

Key:
[1] = biological target: T1, Cytochrome P450 1A2 (Homo sapiens, UniProt P05177); experiment: Inhibition of CYP1A2 (unknown origin); assay type: ADME
T1 sequence (P05177 whole entry): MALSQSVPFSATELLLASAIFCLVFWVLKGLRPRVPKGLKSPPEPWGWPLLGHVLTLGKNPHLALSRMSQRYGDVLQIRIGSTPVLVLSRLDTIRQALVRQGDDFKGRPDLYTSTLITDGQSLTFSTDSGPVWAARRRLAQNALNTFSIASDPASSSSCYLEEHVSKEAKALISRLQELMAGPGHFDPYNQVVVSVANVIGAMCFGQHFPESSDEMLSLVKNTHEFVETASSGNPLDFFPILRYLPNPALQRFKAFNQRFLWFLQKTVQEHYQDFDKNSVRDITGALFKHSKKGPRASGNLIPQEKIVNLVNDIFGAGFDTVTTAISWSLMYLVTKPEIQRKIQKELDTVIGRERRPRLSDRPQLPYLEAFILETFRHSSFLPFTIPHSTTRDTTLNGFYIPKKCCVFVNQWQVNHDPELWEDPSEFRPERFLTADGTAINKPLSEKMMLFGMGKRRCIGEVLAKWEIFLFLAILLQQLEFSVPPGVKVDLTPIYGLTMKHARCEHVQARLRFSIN

[2] = biological target: Cytochrome P450 2C9 (Homo sapiens, UniProt P11712); experiment: Inhibition of CYP2C9 (unknown origin); assay type: ADME
Chain of Cytochrome P450 2C9 (P11712 whole entry): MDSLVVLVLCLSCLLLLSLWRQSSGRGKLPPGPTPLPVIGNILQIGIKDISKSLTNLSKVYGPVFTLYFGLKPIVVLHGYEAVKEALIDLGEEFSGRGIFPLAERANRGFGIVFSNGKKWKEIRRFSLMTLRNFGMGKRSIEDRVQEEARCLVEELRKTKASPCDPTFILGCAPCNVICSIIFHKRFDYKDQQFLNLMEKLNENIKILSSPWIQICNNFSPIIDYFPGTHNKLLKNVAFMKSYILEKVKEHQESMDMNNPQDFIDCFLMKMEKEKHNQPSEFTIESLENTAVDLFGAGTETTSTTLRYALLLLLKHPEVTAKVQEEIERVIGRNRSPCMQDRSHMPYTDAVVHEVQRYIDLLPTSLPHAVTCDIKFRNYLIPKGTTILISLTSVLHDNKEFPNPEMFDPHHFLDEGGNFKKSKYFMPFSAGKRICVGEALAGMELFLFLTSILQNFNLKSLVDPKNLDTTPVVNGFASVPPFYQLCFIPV

[3] = biological target: Cytochrome P450 2C19 (Homo sapiens, UniProt P33261); experiment: Inhibition of CYP2C19 (unknown origin); assay type: ADME
Chain of Cytochrome P450 2C19 (P33261 whole entry): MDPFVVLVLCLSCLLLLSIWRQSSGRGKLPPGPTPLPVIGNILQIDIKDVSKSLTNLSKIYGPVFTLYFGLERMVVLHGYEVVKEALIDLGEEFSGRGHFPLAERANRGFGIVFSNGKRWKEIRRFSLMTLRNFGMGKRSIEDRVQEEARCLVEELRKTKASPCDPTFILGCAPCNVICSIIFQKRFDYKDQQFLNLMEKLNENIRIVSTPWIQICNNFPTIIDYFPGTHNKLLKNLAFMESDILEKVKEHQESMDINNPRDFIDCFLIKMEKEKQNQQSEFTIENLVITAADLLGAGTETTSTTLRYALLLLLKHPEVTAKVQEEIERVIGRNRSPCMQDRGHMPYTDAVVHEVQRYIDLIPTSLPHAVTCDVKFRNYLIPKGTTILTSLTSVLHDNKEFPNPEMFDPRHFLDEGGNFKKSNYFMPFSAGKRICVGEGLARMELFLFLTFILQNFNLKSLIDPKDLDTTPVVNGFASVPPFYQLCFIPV

[4] = Half life in human liver microsomes; assay type: ADME, microsome
[5] = Half life in mouse at 1.15 mg/kg, iv by LC-MS/MS analysis; assay type: ADME, organism-based; conditions: in vivo
[6] = Half life in mouse at 14.6 mg/kg, po by LC-MS/MS analysis; assay type: ADME, organism-based; conditions: in vivo
[7] = AUClast in mouse at 14.6 mg/kg, po by LC-MS/MS analysis; assay type: ADME, organism-based; set-up: dose 14.6 mg/kg, route oral, time 0 - last; conditions: in vivo
[8] = Half life in rat at 2 mg/kg, iv by LC-MS/MS analysis; assay type: ADME, organism-based; conditions: in vivo
[9] = Clearance in rat at 2 mg/kg, iv by LC-MS/MS analysis; assay type: ADME, organism-based; conditions: in vivo
[10] = Volume of distribution at steady state in rat at 2 mg/kg, iv by LC-MS/MS analysis; assay type: ADME, organism-based; conditions: in vivo, read-out: Vdss
[11] = Cmax in rat at 10 mg/kg, po by LC-MS/MS analysis; assay type: ADME, organism-based; set-up: dose 10 mg/kg, route oral; conditions: in vivo
[12] = AUClast in rat at 10 mg/kg, po by LC-MS/MS analysis; assay type: ADME, organism-based; set-up: dose 10 mg/kg, time 0 - last, route oral; conditions: in vivo
[13] = Oral bioavailability in rat at 10 mg/kg by LC-MS/MS analysis; assay type: ADME, organism-based; conditions: in vivo
[14] = Clearance in dog at 1 mg/kg, iv by LC-MS/MS analysis; assay type: ADME, organism-based, Canis lupus familiaris; conditions: in vivo
[15] = Cmax in dog at 5 mg/kg, po by LC-MS/MS analysis; assay type: ADME, organism-based, Canis lupus familiaris; set-up: dose 5 mg/kg, route oral; conditions: in vivo
[16] = biological target: T2, Free fatty acid receptor 4 (Rattus norvegicus, UniProt Q2AC31); experiment: Agonist activity at recombinant rat GPR120 expressed in HEK293 cells; assay type: functional, cell-based
T2 sequence (Q2AC31 whole entry): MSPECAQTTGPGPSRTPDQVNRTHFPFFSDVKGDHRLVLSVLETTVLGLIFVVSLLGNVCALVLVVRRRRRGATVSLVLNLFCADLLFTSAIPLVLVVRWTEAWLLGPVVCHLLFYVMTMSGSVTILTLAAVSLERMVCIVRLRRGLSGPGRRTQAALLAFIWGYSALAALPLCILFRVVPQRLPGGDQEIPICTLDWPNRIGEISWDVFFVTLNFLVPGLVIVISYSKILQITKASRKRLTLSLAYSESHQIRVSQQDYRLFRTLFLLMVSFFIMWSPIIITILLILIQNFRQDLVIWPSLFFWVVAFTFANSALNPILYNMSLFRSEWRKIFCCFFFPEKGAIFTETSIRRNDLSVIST

[17] = biological target: T3, Free fatty acid receptor 4 (Homo sapiens, UniProt Q5NUL3); experiment: Agonist activity at GPR120 in human HT-29 cells assessed as intracellular calcium flux; assay type: functional, cell-based
T3 sequence (Q5NUL3 whole entry): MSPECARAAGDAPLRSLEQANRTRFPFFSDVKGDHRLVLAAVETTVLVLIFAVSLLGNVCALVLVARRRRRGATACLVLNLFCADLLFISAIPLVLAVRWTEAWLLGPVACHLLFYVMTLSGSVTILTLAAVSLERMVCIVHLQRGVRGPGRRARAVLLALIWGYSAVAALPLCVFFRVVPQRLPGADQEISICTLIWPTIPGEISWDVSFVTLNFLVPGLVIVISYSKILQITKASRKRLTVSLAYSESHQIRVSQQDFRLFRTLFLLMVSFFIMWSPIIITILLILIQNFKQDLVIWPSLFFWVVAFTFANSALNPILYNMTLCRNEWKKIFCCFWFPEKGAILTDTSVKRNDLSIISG
In short: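 Calcium-flux EC50 measured in HT-29 cells, a low-expressing line with endogenous GPR120.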

[18] = species: Homo sapiens; experiment: Selectivity ratio of EC50 for human GPR40 to EC50 for recombinant human GPR120 expressed in HEK293 cells; assay type: cell-based
[19] = biological target: Free fatty acid receptor 1 (Mus musculus, UniProt Q76JU9); experiment: Agonist activity at mouse GPR40; assay type: functional
Chain of Free fatty acid receptor 1 (Q76JU9 whole entry): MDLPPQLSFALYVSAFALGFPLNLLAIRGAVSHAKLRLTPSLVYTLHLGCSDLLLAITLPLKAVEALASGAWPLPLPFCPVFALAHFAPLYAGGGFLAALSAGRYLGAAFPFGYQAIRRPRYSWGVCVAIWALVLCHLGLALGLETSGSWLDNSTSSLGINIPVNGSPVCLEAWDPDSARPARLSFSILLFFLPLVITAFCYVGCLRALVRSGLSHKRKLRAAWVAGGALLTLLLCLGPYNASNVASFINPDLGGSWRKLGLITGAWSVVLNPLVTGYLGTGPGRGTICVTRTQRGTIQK

[20] = biological target: 5-hydroxytryptamine receptor 2B (Homo sapiens) (UniProt P41595); experiment: Displacement of [125I](+/-)DOI from recombinant human 5-HT2B at 10 uM after 60 mins by scintillation counting method relative to control
Chain of 5-hydroxytryptamine receptor 2B (Homo sapiens) (P41595 whole entry): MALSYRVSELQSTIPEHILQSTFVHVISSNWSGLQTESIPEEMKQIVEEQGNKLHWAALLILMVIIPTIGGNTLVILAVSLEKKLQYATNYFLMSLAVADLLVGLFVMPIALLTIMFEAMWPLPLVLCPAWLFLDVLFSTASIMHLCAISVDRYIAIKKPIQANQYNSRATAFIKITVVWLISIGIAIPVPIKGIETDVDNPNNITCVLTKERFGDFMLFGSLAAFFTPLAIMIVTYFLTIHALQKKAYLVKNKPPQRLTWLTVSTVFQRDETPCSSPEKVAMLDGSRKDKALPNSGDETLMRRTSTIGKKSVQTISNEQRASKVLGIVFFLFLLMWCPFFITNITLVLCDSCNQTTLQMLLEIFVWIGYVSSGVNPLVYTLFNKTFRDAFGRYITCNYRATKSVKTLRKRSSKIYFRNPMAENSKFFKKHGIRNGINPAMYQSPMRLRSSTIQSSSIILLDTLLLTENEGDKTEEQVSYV

[21] = species: Rattus norvegicus; experiment: Displacement of [35S]TBPS from rat GABA-gated chloride channel at 10 uM after 120 mins by scintillation counting method
[22] = test system: Cavia porcellus; experiment: Cardiotoxicity in guinea pig assessed as effect on QRS interval at 22.4 mg/kg; assay type: toxicity, organism-based; conditions: in vivo
[23] = test system: Cavia porcellus; experiment: Cardiotoxicity in guinea pig assessed as effect on QT interval at 22.4 mg/kg; assay type: toxicity, organism-based; conditions: in vivo
[24] = test system: Mus musculus; experiment: Antidiabetic activity in diet-induced obese C57Bl/6 mouse model assessed as plasma glucose AUC at 10 mg/kg administered 30 mins prior to glucose challenge measured up to 90 mins post dose by ipGTT (reference value: 10113 mg/dL.min); assay type: functional, organism-based; set-up: time < 1.5 hr, dose 10 mg/kg
In short: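 Intraperitoneal glucose tolerance test with 10 mg/kg dosing, run in GPR120 knockout mice and in wild-type mice.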

[25] = test system: Mus musculus; experiment: Antiobesity activity in diet-induced obesity C57Bl6/J mouse model assessed as basal glucose level in plasma at 10 mg/kg bid for 15 days measured on day 15 post 6 hrs fasting (reference value: 187 +/- 24 mg/dL); assay type: functional
[26] = test system: Mus musculus; experiment: Antiobesity activity in diet-induced obesity C57Bl6/J mouse model assessed as final glucose level in plasma at 30 mg/kg qd for 15 days measured on day 15 post 6 hrs fasting (reference value: 184 +/- 30 mg/dL); assay type: functional
[27] = test system: Mus musculus; experiment: Antiobesity activity in diet-induced obesity C57Bl6/J mouse model assessed as change in plasma insulin level at 10 mg/kg bid for 15 days measured on day 15 post 6 hrs fasting; assay type: functional
[28] = test system: Mus musculus; experiment: Antidiabetic activity in diet-induced obese C57Bl/6 mouse model assessed as plasma concentration required to show reduction in glucose level at 3 mg/kg administered 30 mins prior to glucose challenge measured up to 90 mins post dose by OGTT; assay type: functional

O=C(O)CCc1cc(F)c(OCc2c(C(F)(F)F)ccn2-c2ccc(Cl)cc2)c(F)c1
INH [1]: > 10 µM | INH [2]: 7 µM | INH [3]: 10 µM | half-life [4]: 0.85 h | half-life [5]: 4.14 h | half-life [6]: 3.45 h | AUC(0-t) [7]: 81700 ng·h/mL | half-life [8]: 1.64 h | clearance [9]: 3.2 mL/min/kg | Vd [10]: 0.42 L/kg | Cmax [11]: 11600 ng/mL | AUC(0-t) [12]: 60900 ng·h/mL | bioavailability [13]: 116% | clearance [14]: 2.45 mL/min/kg | Cmax [15]: 8920 ng/mL | EC50 [16]: 713 nM | EC50 [17]: 137 nM | Ratio EC50 [18]: 42 | EC50 [19]: 3520 nM | inhibition [20]: 62% | inhibition [21]: 66% | Activity [22]: Non-Toxic | Activity [23]: Non-Toxic | AUC [24]: 4920 mg/dL·min | Activity [25]: 203 mg/dL | Activity [26]: 151 mg/dL | Activity [27]: -1080 pg/mL | EC [28]: 32 nM
